Screening data as filed in PubChem.
Compounds with a hit are over-represented: about 2.7% of the library has one in this group of screens.
PP1 counter = counter-screen for PP5 inhibitors: inhibitors of human PP1-alpha; purified PP1alpha, OMFP fluorescence; AID 2235; P62136; inhibition, % at 6.7 µM; 320,000 tested, 0.9% active;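 active = inhibition above the mean inhibition of all tested compounds plus 3 SD, computed separately for each screening campaign, cut at about 15% in these data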
TPT1 inh = blocks Candida albicans tRNA 2'-phosphotransferase. inhibition, % at 5 µM. recombinant caTPT1, FP RNA substrate dephosphorylation. 300,000 tested, 0.81% active;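 active = inhibition above the mean of all tested compounds plus 3 SD, set per screening campaign, cut at about 24% in these data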
NadD inh = blocks S. aureus nicotinate mononucleotide adenylyltransferase | 360,000 tested, 0.78% active | purified NadD enzyme, colorimetric absorbance read-out | inhibition, % at 20 µM; in the data active = inhibition above about 26%
CSN inh = inhibitors of human CSN-mediated cullin deneddylation; 360,000 tested, 0.38% active; AID 651999; Purified CSN, SCF-Nedd8-OG deneddylation, fluorescence polarization; inhibition, % at 12.5 µM; Q92905;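 active = pattern-corrected inhibition above about 35%, with an unprinted fluorescence ratio check between 0.5 and 1.5, limit read from the data, passing the limit was not always enough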
Target sequence (Q92905 whole entry, looked up, one chain of several): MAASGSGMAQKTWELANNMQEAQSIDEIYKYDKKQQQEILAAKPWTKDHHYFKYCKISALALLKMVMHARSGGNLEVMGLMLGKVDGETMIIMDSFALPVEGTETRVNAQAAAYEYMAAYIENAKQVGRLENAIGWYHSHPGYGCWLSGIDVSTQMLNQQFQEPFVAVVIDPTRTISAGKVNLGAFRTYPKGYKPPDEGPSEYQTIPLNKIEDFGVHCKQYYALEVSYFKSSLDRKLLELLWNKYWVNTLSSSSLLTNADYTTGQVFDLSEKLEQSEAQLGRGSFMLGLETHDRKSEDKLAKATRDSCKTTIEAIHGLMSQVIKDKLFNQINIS
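test system = HEK293T-derived human Csn5 enzyme | amount = 0.24 nM Csn5 enzyme, final concentration | medium = Tris/NaCl/DTT buffer, pH 7.5 | schedule = 90 min reaction at room temperature | signal = FP | evaluation = inhibition of Csn5 cleavage, % | compound dosing = single dose of 12.5 µM compound with 0.25% DMSO | probe or stimulus = 10 nM SCFSkp2-Nedd8OG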
HNF4A DNA FP = change in binding of human HNF4 alpha to DNA; AID 1224865; 360,000 tested, 0.3% active; HNF4a-FITC DNA binding, fluorescence polarization, 1 h; activity change, % at 10 µM; in the data active = activity change above about 30%, passing the limit was not always enough
Rpn11 block = inhibitors of human proteasome Rpn11 | O00487 | 360,000 tested, 0.59% active | human 26S proteasome, Ub4-pepOG fluorescence polarization; 20S core pre-blocked with epoxomicin | inhibition, % at 20 µM;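 active = inhibition at 20 µM, scaled to each plate's controls, above about 33%, limit read from the data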
Target sequence (O00487 whole entry, looked up): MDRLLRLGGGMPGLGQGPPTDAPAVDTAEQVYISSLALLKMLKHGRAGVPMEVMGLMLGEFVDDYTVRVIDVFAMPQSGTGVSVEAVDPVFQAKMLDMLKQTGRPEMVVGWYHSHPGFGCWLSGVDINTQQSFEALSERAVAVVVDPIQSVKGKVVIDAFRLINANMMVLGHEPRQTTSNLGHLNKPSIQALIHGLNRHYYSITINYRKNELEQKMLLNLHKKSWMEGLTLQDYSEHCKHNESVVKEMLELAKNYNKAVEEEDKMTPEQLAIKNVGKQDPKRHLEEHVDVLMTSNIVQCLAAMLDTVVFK
TPT1 inh confirm = TPT1 (C. albicans) inhibition, confirmation; shares compounds with TPT1 inh; recombinant caTPT1, fluorescence polarization, RNase T1 coupled; inhibition, % at 5 µM; 2,400 tested, 74% active;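 active = inhibition above the primary screen limit, the mean inhibition of all tested compounds plus 3 SD, cut at about 25% in these data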
RNase T1 inh = RNase T1 inhibition in TPT1 counter-screen; inhibition, % at 5 µM; AID 2153; RNase T1 cleavage, fluorescence polarization, 1536-well; 2,400 tested, 83% active; shares compounds with TPT1 inh;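 active = inhibition above the solvent-only control well mean plus 3 SD, limit set per screening run, cut at about 23% in these data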;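 note: inhibitors block cleavage so intact labeled substrate keeps polarization high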
Numbers stand for hits; – = inactive; · = no result shown.

SMILES	PP1 counter	TPT1 inh	NadD inh	CSN inh	HNF4A DNA FP	Rpn11 block	TPT1 inh confirm	RNase T1 inh
Cn1nnnc1SCc1ccc(CSc2nnnn2C)cc1	–	54.8	–	–	–	–	–	–
COCCNc1nnc(SCC(=O)NC2CCCCC2)s1	–	·	–	–	–	–	·	·
COCCn1c(C)cc(C(=O)COC(=O)c2ccc(NC(=O)CC#N)cc2)c1C	–	52	–	–	–	–	30	42
O=C(O)CCN1C(=O)C2C3C=CC(C2C1=O)C1C(=O)N(CCC(=O)O)C(=O)C31 (centres undefined)	·	·	–	–	–	–	·	·
Cc1nc2ccccc2n1/N=C/c1ccc([N+](=O)[O-])s1	–	28.4	–	–	–	·	35.6	59.0
O=C(CCNC(=O)c1ccc([N+](=O)[O-])cc1)Nc1cccc(S(=O)(=O)N2CCCCCC2)c1	–	·	–	–	–	–	·	·
O=C(Nc1cccc2c1CCCC2)c1cc(C2CCCCN2C(=O)c2cccs2)on1 (centres undefined)	·	·	–	–	–	–	·	·
Cc1c(Cc2ccccc2)sc(/N=C/c2c(O)ccc3ccccc23)c1C(N)=O	–	94	36	–	38	·	48	57
Cc1ccccc1OCC(=O)NNC(=O)C1CC(=O)N(c2ccc3c(c2)OCCO3)C1 (centres undefined)	–	·	–	–	–	–	·	·
Cc1ccc(CNC(=O)/C(C#N)=C\c2ccc(N(C)C)cc2)cc1	–	58	·	·	·	·	64	80
CCOC(=O)Cc1csc(NC(=O)CSc2nc(=O)[nH]c3c2CCCC3)n1	–	–	–	–	–	–	·	·
CC(C)C[C@H]1CN([C@@H](Cc2ccc(O)cc2)CN2CCC[C@@H]2CN2C(=O)C(=O)NC[C@@H]2Cc2ccccc2)C(=O)C(=O)N1CC1CCCCCC1	·	·	–	–	–	–	·	·
CC(=O)c1cc(NC(=O)c2ccc(Cl)cc2)c(=O)oc1/C=C/N(C)C	–	132.2	–	55.3	120.8	·	107.7	110.4
C/C=C(\C)C(=O)Nc1cccc(C2=NOC3(C2)C[C@@H](C(N)=O)N(C(=O)c2cc([N+](=O)[O-])cc([N+](=O)[O-])c2C)C3)c1 (some centres undefined)	–	–	–	–	–	–	·	·
COc1ccc(C)cc1S(=O)(=O)N1CCN(c2ccccc2)CC1	–	–	–	–	–	–	·	·
O=C(CCN1CCC(c2cccs2)=N1)c1cccs1	–	28	–	–	–	–	–	–
CNc1ncnc2c1ncn2[C@H]1CN(Cc2ccc(Cl)cc2)C[C@@H](CO)O1	·	·	–	–	–	–	·	·
NS(=O)(=O)c1ccc(CCNS(=O)(=O)c2ccc(Cl)s2)cc1	·	·	–	–	–	–	·	·
CC1CC(=O)Nc2ccccc2N1S(=O)(=O)c1ccc(Cl)cc1 (centres undefined)	–	73.6	–	–	–	–	–	–
COc1ccccc1OCCC(=O)OCC(=O)c1c(N)n(C)c(=O)n(C)c1=O	–	113	–	–	–	–	–	–
CCSc1nc2sc3c(c2c(=O)n1C1CCCCC1)CCN(C)C3	·	·	–	–	–	–	·	·
Nc1ncnc2c1ncn2[C@@H]1O[C@H](C(=O)N2CCN(Cc3ccccn3)CC2)[C@@H](O)[C@H]1O	·	·	–	–	–	–	·	·
CC1=NCC(C)c2c1[nH]c1ccccc21 (centres undefined)	–	56.4	–	–	–	–	–	27.3
O=C(CN(Cc1ccc(F)cc1)C(=O)CCC(=O)Nc1nccs1)NCc1ccccc1	–	–	–	–	–	–	·	·
COc1cccc(NC(=O)CCS(=O)(=O)c2ccc(Br)cc2)c1	–	–	–	–	–	–	·	·
SMILES	PP1 counter	TPT1 inh	NadD inh	CSN inh	HNF4A DNA FP	Rpn11 block	TPT1 inh confirm	RNase T1 inh
COC(=O)c1c(-c2ccccc2Cl)noc1/C=C/N(C)C	–	131.1	–	–	–	–	28.1	34.9
Cc1ccc(-c2nnc(Nc3ccc4c(c3)OCO4)c3ccccc23)cc1S(=O)(=O)NC(C)C	–	52.5	–	–	–	–	–	–
CCOc1ccc(C2C(C#N)=C(N)SC(N)=C2C#N)c(OCC)c1	–	150.2	–	–	–	·	–	32.2
COc1ccc(O)c(/C=C2/SC(=S)N(Cc3ccccc3)C2=O)c1	–	93	–	–	–	·	104	103
C=CCn1c(SCC(=O)N(CC)C2CCS(=O)(=O)C2)nc2ccccc2c1=O (centres undefined)	–	52.5	–	–	–	–	–	–
Cc1ccccc1N/N=C/c1c(C)nc2ccccn12	–	–	–	–	–	–	·	·
Cc1ccc(OCC(=O)NCCCNC(=O)c2ccco2)cc1	–	–	–	–	–	–	·	·
CCCc1nc2ccc(Cl)cn2c1Cc1ccc(C)cc1	·	·	–	–	–	–	·	·
COc1ccc(N2C(=NC(=O)C3CCCCC3)SC3CS(=O)(=O)CC32)c(OC)c1 (centres undefined)	–	–	–	–	–	–	·	·
O=C(O)c1ccc2c(c1)C(=O)N(c1ccc([N+](=O)[O-])cn1)C2=O	–	–	–	–	–	–	·	·
c1ccc(NC2=NCCN2CC2CCCCCC2)cc1	–	–	–	–	–	–	·	·
O=C1c2ccccc2-c2cccc(NS(=O)(=O)c3ccc(C(F)(F)F)cc3)c21	–	42.3	–	–	–	·	47.1	54.8
Cc1ccc(C(=O)OCC(=O)Nc2cccc(S(=O)(=O)N3CCCCC3)c2)s1	·	·	–	–	–	–	·	·
COc1ccc(C(=O)NCCc2ccc(C(F)(F)F)cc2)cc1S(=O)(=O)N1CCOCC1	–	·	–	–	–	–	·	·
Cc1nc2ccccc2c(=O)n1/N=C/c1c(O)ccc2ccccc12	–	39.2	–	–	–	–	–	–
CC(C)Oc1ccc(C2C(C#N)=C(N)Oc3c2oc(CO)cc3=O)cc1 (centres undefined)	–	36.4	–	–	–	–	–	–
C[C@H]1CNC(=O)c2c(C(=O)N[C@@H](Cc3c[nH]c4ccccc34)C(=O)OC(C)(C)C)ncn21	·	·	–	–	–	–	·	·
CCOCCCNc1nc2c(C)cccn2c(=O)c1/C=C1\SC(=S)N(C(C)CC)C1=O (centres undefined)	–	134.9	–	–	–	·	157.5	145.0
O=C(CC(C(=O)O)c1ccccc1)Nc1cccc2ccccc12 (centres undefined)	–	30.0	–	–	–	–	–	–
COC(=O)c1c(-c2ccc3ccccc3c2)csc1NC(=O)Cc1ccc(OC)c(OC)c1	–	38.8	–	–	–	·	63.4	69.8
Cc1ccc(C(=O)/C=C/c2cn(CC(O)CN3CCOCC3)c3ccccc23)cc1 (centres undefined)	–	47.1	–	–	–	·	46.0	56.6
